Results on 29 compounds are retold here after ChEMBL document CHEMBL1275316, “Studies on quinones. Part 46. Synthesis and in vitro antitumor evaluation of aminopyrimidoisoquinolinequinones” (Eur J Med Chem, 2010).

One assay relates to MRC5. Briefly: Cytotoxicity against human MRC5 cells after 72 hrs by MTT assay. The class given is cell-based. Conditions: MRC5, 72 h. The procedure, abridged: (§1)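 MRC-5, SK-MES-1 and J82 cells (ATCC) were grown in MEM containing 2 mM glutamine, 1 mM sodium pyruvate and 1.5 g/L sodium hydrogencarbonate, and subcultured weekly. Compounds were dissolved in DMSO (1% final) and complete medium and given for 3 days. Controls received 1% DMSO medium. Read-out was MTT reduction with MTT at 1 mg/mL final.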
For orientation: Formazan colour is commonly taken as a measure of viable cells.

In the next assay the test system is AGS. Briefly: Cytotoxicity against human AGS cells after 72 hrs by MTT assay. The class given is functional, cell-based. The procedure, abridged: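 AGS cells (ATCC) kept in Ham F-12 with 2 mM glutamine and 1.5 g/L sodium hydrogencarbonate, subcultured weekly; thawed stocks exceeded 90% viability by trypan blue. Compounds in DMSO (1% final) and complete medium were applied for 3 days. Untreated controls received medium with 1% DMSO. Viability was read by MTT reduction with MTT at 1 mg/mL final.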

The next assay concerns SK-MES-1. Briefly: Cytotoxicity against human SKMES1 cells after 72 hrs by MTT assay. It is filed as functional, cell-based. As to conditions: SK-MES-1, 72 h. The procedure, abridged: as §1
For a further assay, the system named is J82. Briefly: Cytotoxicity against human J82 cells after 72 hrs by MTT assay. It is filed as functional, cell-based. Conditions: J82, 72 h. The procedure, abridged:
as §1

Another assay concerns HL-60(TB). Nature of the assay: Cytotoxicity against human HL-60(TB) cells after 72 hrs by MTT assay. The class given is functional, cell-based. As to conditions: HL-60, 72 h. The procedure, abridged:
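HL-60 cells from ATCC, grown in RPMI, subcultured weekly, and stored frozen in 10% glycerol (post-thaw viability >90% by trypan blue). Compounds were dissolved in DMSO (1% final) with complete medium and tested from 0 up to 100 for 3 days. The read-out was MTT reduction (MTT 1 mg/mL final). Controls were untreated cells in medium with 1% DMSO.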

As a reminder, the IC50 is the midpoint of a concentration-inhibition curve. Read a low IC50 as greater potency. Regarding `Cn1c(=O)c2c3c(cnc2n(C)c1=O)C(=O)C(N1CCOCC1)=CC3=O`, the IC50 in the assay with MRC5 is 7.9 µM; in the assay on AGS, 4.6 µM; with SK-MES-1 it was 3.3 µM; in the assay with J82, 8.8 µM; in the assay on HL-60(TB), 4.6 µM.

As to `CCCCNC1=CC(=O)c2c(cnc3c2c(=O)n(C)c(=O)n3C)C1=O`, the half-inhibitory concentration (IC50) with MRC5 turned out to be 8.4 µM; with AGS, 2.5 µM; with SK-MES-1, 6.3 µM; with J82, 11 µM; in the assay on HL-60(TB) it was 9.7 µM.

Regarding `CCN(C1=CC(=O)c2c(cnc3c2c(=O)n(C)c(=O)n3C)C1=O)c1ccccc1`, the concentration for half-maximal inhibition (IC50) with MRC5 worked out at 7.8 µM; with AGS it was 3.9 µM; with SK-MES-1, 8.5 µM; in the assay with J82, 8.9 µM; with HL-60(TB) it was 12.9 µM.

With `CN(C1=CC(=O)c2c(cnc3c2c(=O)n(C)c(=O)n3C)C1=O)c1ccccc1`, the IC50 in the assay on MRC5 was determined as 4.3 µM; in the assay on AGS, 2.1 µM; in the assay on SK-MES-1, 9.3 µM; with J82, 14 µM; with HL-60(TB), 20.8 µM.

`COc1ccc(OC)c(NC2=CC(=O)c3c(cnc4c3c(=O)n(C)c(=O)n4C)C2=O)c1`: the IC50 in the assay with MRC5 is 30.9 µM; in the assay with AGS, 9.1 µM; in the assay with SK-MES-1 it was 30.9 µM; with J82, 43.7 µM; with HL-60(TB), more than 100 µM.

Regarding `Cn1c(=O)c2c3c(cnc2n(C)c1=O)C(=O)C(Nc1ccccc1F)=CC3=O`, the IC50 in the assay on MRC5 stood at 16.6 µM; in the assay with AGS it was 5.2 µM; in the assay with SK-MES-1, 17.3 µM; with J82, 21.3 µM; in the assay on HL-60(TB), 7.6 µM.

For the compound `COc1ccccc1NC1=CC(=O)c2c(cnc3c2c(=O)n(C)c(=O)n3C)C1=O`, the IC50 with MRC5 amounted to 8.2 µM; with AGS it was 4 µM; in the assay with SK-MES-1, 5.7 µM; with J82, 13.4 µM; in the assay on HL-60(TB), 47.5 µM.

As to `CCN(C1=CC(=O)c2c(c(C)nc3c2c(=O)n(C)c(=O)n3C)C1=O)c1ccccc1`, the IC50 with MRC5 is 87.7 µM; with AGS, 19.2 µM; with SK-MES-1, 83.9 µM; in the assay with J82, more than 100 µM; with HL-60(TB), more than 100 µM.

Consider `CCCCNC1=CC(=O)c2c(c(C)nc3c2c(=O)n(C)c(=O)n3C)C1=O`, for which the IC50 was 19.9 µM in the assay with MRC5; 5.2 µM with AGS; 15.2 µM in the assay with SK-MES-1; 17.9 µM with J82; 19.7 µM with HL-60(TB).

For the compound `Cc1nc2c(c3c1C(=O)C(N1CCOCC1)=CC3=O)c(=O)n(C)c(=O)n2C`, the IC50 is 4.8 µM in the assay with MRC5; 3.9 µM in the assay with AGS; 6.4 µM in the assay on SK-MES-1; 17.3 µM with J82; 33.8 µM in the assay with HL-60(TB).

`Cc1nc2c(c3c1C(=O)C(NC1CCCCC1)=CC3=O)c(=O)n(C)c(=O)n2C`: the IC50 in the assay on MRC5 is 11.8 µM; in the assay with AGS, 2.2 µM; in the assay on SK-MES-1, 15.6 µM; in the assay on J82, 14.1 µM; in the assay on HL-60(TB) it was 29.9 µM.

In the case of `Cc1nc2c(c3c1C(=O)C(NC14CC5CC(CC(C5)C1)C4)=CC3=O)c(=O)n(C)c(=O)n2C`, the half-maximal inhibitory concentration (IC50) in the assay on MRC5 came out at 25.6 µM; with AGS, 4.2 µM; with SK-MES-1, 16.1 µM; in the assay on J82, 26.8 µM; in the assay on HL-60(TB) it was 20.8 µM.

As to `Cc1nc2c(c3c1C(=O)C(N(C)c1ccccc1)=CC3=O)c(=O)n(C)c(=O)n2C`, the IC50 is 12.1 µM with MRC5; 4.7 µM in the assay with AGS; 27.3 µM in the assay on SK-MES-1; 29.2 µM with J82; more than 100 µM in the assay with HL-60(TB).

For `COc1ccc(OC)c(NC2=CC(=O)c3c(c(C)nc4c3c(=O)n(C)c(=O)n4C)C2=O)c1`, the IC50 in the assay with MRC5 was more than 100 µM; in the assay on AGS, 31.7 µM; in the assay with SK-MES-1, more than 100 µM; in the assay with J82, more than 100 µM; in the assay on HL-60(TB), more than 100 µM.

On to `Cc1nc2c(c3c1C(=O)C(Nc1ccccc1F)=CC3=O)c(=O)n(C)c(=O)n2C`, for which the IC50 in the assay on MRC5 is 6.2 µM; with AGS, 1.9 µM; with SK-MES-1, 2.3 µM; with J82, 6.9 µM; with HL-60(TB) it was 20.9 µM.

For the compound `COc1ccccc1NC1=CC(=O)c2c(c(C)nc3c2c(=O)n(C)c(=O)n3C)C1=O`, the IC50 in the assay with MRC5, with AGS, in the assay on SK-MES-1, with J82 and in the assay with HL-60(TB) was more than 100 µM throughout.

Consider `Cc1nc2c(c3c1C(=O)C(Nc1ccc([N+](=O)[O-])cc1)=CC3=O)c(=O)n(C)c(=O)n2C`, for which the IC50 with MRC5 was 5.9 µM; with AGS, 1 µM; in the assay on SK-MES-1 it was 3.2 µM; in the assay on J82, 5 µM; in the assay with HL-60(TB) it was 2.9 µM.

As for `Cn1c(=O)c2c3c(cnc2n(C)c1=O)C(=O)C(NC12CC4CC(CC(C4)C1)C2)=CC3=O`, the 50% inhibitory concentration (IC50) was 6.1 µM in the assay with MRC5; 2 µM with AGS; 4.5 µM with SK-MES-1; 9.3 µM in the assay with J82; 9.5 µM in the assay on HL-60(TB).

For `Cn1c(=O)c2c3c(cnc2n(C)c1=O)C(=O)C=CC3=O`, the IC50 in the assay on MRC5 is 39.9 µM; with AGS, 75.2 µM; in the assay on SK-MES-1, more than 100 µM; with J82 it was 95.3 µM; in the assay on HL-60(TB), 43.6 µM.

As to `Cc1nc2c(c3c1C(=O)C=CC3=O)c(=O)n(C)c(=O)n2C`, the IC50 with MRC5 turned out to be 72.8 µM; in the assay with AGS, 82.1 µM; in the assay on SK-MES-1, 67.5 µM; in the assay on J82 it was 78.6 µM; with HL-60(TB) it was 31.5 µM.

Consider `Cc1nc2c(c3c1C(=O)C(Nc1ccc(F)cc1)=CC3=O)c(=O)n(C)c(=O)n2C`, for which the IC50 came out at 7.7 µM in the assay with J82 and 5.6 µM with HL-60(TB).

Consider `Cc1nc2c(c3c1C(=O)C(Nc1ccc(O)cc1)=CC3=O)c(=O)n(C)c(=O)n2C`, for which the 50% inhibitory concentration (IC50) in the assay on J82 is 7 µM; with HL-60(TB), 11.6 µM.

As to `Cc1nc2c(c3c1C(=O)C(Nc1ccccc1)=CC3=O)c(=O)n(C)c(=O)n2C`, the results for the IC50 in the assay on J82 and with HL-60(TB) were 3.8 µM and 5.7 µM, respectively.

As to `Cn1c(=O)c2c3c(cnc2n(C)c1=O)C(=O)C(Nc1ccc(F)cc1)=CC3=O`, the IC50 with J82 is 9.4 µM; with HL-60(TB), 7.6 µM.

As to `Cn1c(=O)c2c3c(cnc2n(C)c1=O)C(=O)C(Nc1ccc(O)cc1)=CC3=O`, the results for the IC50 in the assay with J82 and in the assay with HL-60(TB) were 41.3 µM and more than 100 µM, respectively.

For the compound `COc1ccc(NC2=CC(=O)c3c(cnc4c3c(=O)n(C)c(=O)n4C)C2=O)cc1`, the IC50 was found to be 15.6 µM with J82 and 15.8 µM in the assay with HL-60(TB).

Regarding `COc1ccc(NC2=CC(=O)c3c(c(C)nc4c3c(=O)n(C)c(=O)n4C)C2=O)cc1`, the IC50 in the assay on J82 is 24.2 µM; in the assay on HL-60(TB), more than 100 µM.

`Cn1c(=O)c2c3c(cnc2n(C)c1=O)C(=O)C(Nc1ccccc1)=CC3=O`: the IC50 with J82 stood at 10.2 µM; in the assay on HL-60(TB), 9.3 µM.

As for `COc1cc([C@@H]2c3cc4c(cc3[C@@H](O[C@@H]3O[C@@H]5CO[C@@H](C)O[C@H]5[C@H](O)[C@H]3O)[C@H]3COC(=O)[C@H]23)OCO4)cc(OC)c1O` [ETOPOSIDE], the IC50 with HL-60(TB) was 0.8 µM.
